In ChEMBL document CHEMBL1177810, “Acid-catalyzed synthesis of 10-substituted triazolyl artemisinins and their growth inhibitory activity against various cancer cells” (2010):

Columns and labels:
[1] = Cytotoxicity against human A172 cells after 72 hrs by MTT assay; type: functional; conditions: A 172, 72 h
Summary of the method: (§1)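 Cells seeded at 5×10^3 per well in DMEM with 10% FBS, preincubated 4 h, then exposed to serial dilutions for 72 h. MTT at 1 mg/mL added for 4 h at 37 °C, formazan dissolved in DMSO, absorbance read at 570 nm. Triplicate assays; GI50 from non-linear regression of sigmoidal dose-response curves.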

B16 = assay: Cytotoxicity against mouse B16 cells after 72 hrs by MTT assay; type: functional; conditions: B16, 72 h; summary of the method: as §1
DLD-1 = assay: Cytotoxicity against human DLD1 cells after 72 hrs by MTT assay; type: functional; conditions: DLD-1, 72 h; summary of the method: as §1
SiHa = assay: Cytotoxicity against human SiHa cells after 72 hrs by MTT assay; type: functional; summary of the method: as §1
HeLa = assay: Cytotoxicity against human HeLa cells after 72 hrs by MTT assay; type: functional; summary of the method: as §1
[2] = Cytotoxicity against human U87 cells after 72 hrs by MTT assay; type: functional, U-87MG ATCC; conditions: U-87 MG; summary of the method: as §1

Row | Structure (SMILES) | GI50 [1] [nM] | GI50 (B16) [nM] | GI50 (DLD-1) [nM] | GI50 (SiHa) [nM] | GI50 (HeLa) [nM] | GI50 [2] [nM]
1 | C[C@H]1[C@H](n2nncc2-c2cc(F)cc(F)c2)O[C@@H]2O[C@]3(C)CC[C@H]4[C@H](C)CC[C@@H]1[C@@]24OO3 | 100 | 100 | 170 | 70 | 80 | 170
2 | Cc1ccc(-c2cn([C@@H]3O[C@@H]4O[C@]5(C)CC[C@H]6[C@H](C)CC[C@@H]([C@H]3C)[C@@]46OO5)nn2)cc1 | 90 | 120 | 400 | 120 | 110 | 280
3 | Cc1ccc(-c2cn([C@H]3O[C@@H]4O[C@]5(C)CC[C@H]6[C@H](C)CC[C@@H]([C@@H]3C)[C@@]46OO5)nn2)cc1 | 1740 | 700 | 160 | 1580 | 730 | 1340
4 | C[C@H]1[C@H](n2cc(-c3ccccc3)nn2)O[C@@H]2O[C@]3(C)CC[C@H]4[C@H](C)CC[C@@H]1[C@@]24OO3 | 570 | 780 | 930 | 730 | 580 | 500
5 | C[C@H]1[C@H](n2cc(-c3cc(F)cc(F)c3)nn2)O[C@@H]2O[C@]3(C)CC[C@H]4[C@H](C)CC[C@@H]1[C@@]24OO3 | 140 | 130 | 300 | 120 | 50 | 130
6 | COc1ccc(-c2cn([C@H]3O[C@@H]4O[C@]5(C)CC[C@H]6[C@H](C)CC[C@@H]([C@@H]3C)[C@@]46OO5)nn2)cc1 | 70 | 100 | 220 | 70 | 100 | 70
7 | C[C@H]1[C@H](n2nncc2-c2ccccc2C(F)(F)F)O[C@@H]2O[C@]3(C)CC[C@H]4[C@H](C)CC[C@@H]1[C@@]24OO3 | 80 | 80 | 170 | 80 | 70 | 80
8 | C[C@@H]1[C@@H](n2cc(-c3ccccc3)nn2)O[C@@H]2O[C@]3(C)CC[C@H]4[C@H](C)CC[C@@H]1[C@@]24OO3 | 110 | 200 | 280 | 140 | 30 | 150
9 | CC(=O)O[C@H]1C(=O)[C@@]2(C)[C@H]([C@H](OC(=O)c3ccccc3)[C@]3(O)C[C@H](OC(=O)[C@H](O)[C@@H](NC(=O)c4ccccc4)c4ccccc4)C(C)=C1C3(C)C)[C@]1(OC(C)=O)CO[C@@H]1C[C@@H]2O [PACLITAXEL] | 10 | 10 | 10 | 30 | 20 | 20
10 | C[C@H]1[C@H](n2cc(-c3cccc(Cl)c3)nn2)O[C@@H]2O[C@]3(C)CC[C@H]4[C@H](C)CC[C@@H]1[C@@]24OO3 | 310 | 210 | 290 | 240 | 90 | 250
11 | CCCCCc1ccc(-c2cn([C@@H]3O[C@@H]4O[C@]5(C)CC[C@H]6[C@H](C)CC[C@@H]([C@H]3C)[C@@]46OO5)nn2)cc1 | 70 | 70 | 140 | 80 | 90 | 70
12 | COc1ccc(-c2cnnn2[C@@H]2O[C@@H]3O[C@]4(C)CC[C@H]5[C@H](C)CC[C@@H]([C@H]2C)[C@@]35OO4)cc1 | 210 | 290 | 880 | 240 | 90 | 230
13 | Cc1ccc(-c2cnnn2[C@@H]2O[C@@H]3O[C@]4(C)CC[C@H]5[C@H](C)CC[C@@H]([C@H]2C)[C@@]35OO4)cc1 | 100 | 110 | 290 | 190 | 40 | 110
14 | C[C@H]1[C@H](n2nncc2-c2ccccc2)O[C@@H]2O[C@]3(C)CC[C@H]4[C@H](C)CC[C@@H]1[C@@]24OO3 | 150 | 220 | 600 | 140 | 40 | 200
15 | C[C@H]1[C@H](n2nncc2-c2ccc(F)cc2)O[C@@H]2O[C@]3(C)CC[C@H]4[C@H](C)CC[C@@H]1[C@@]24OO3 | 80 | 770 | 310 | 80 | 60 | 90
16 | C[C@@H]1[C@@H](n2cc(-c3cc(F)cc(F)c3)nn2)O[C@@H]2O[C@]3(C)CC[C@H]4[C@H](C)CC[C@@H]1[C@@]24OO3 | 540 | 700 | 1280 | 460 | 240 | 450
17 | C[C@H]1[C@H](n2nncc2-c2cccc(Cl)c2)O[C@@H]2O[C@]3(C)CC[C@H]4[C@H](C)CC[C@@H]1[C@@]24OO3 | 130 | 100 | 40 | 160 | 60 | 100
18 | C[C@@H]1[C@@H](n2cc(-c3ccc(F)cc3)nn2)O[C@@H]2O[C@]3(C)CC[C@H]4[C@H](C)CC[C@@H]1[C@@]24OO3 | 560 | 840 | 2150 | 960 | 410 | 630
19 | C[C@H]1[C@H](n2cc(-c3ccccc3C(F)(F)F)nn2)O[C@@H]2O[C@]3(C)CC[C@H]4[C@H](C)CC[C@@H]1[C@@]24OO3 | 290 | 340 | 2380 | 320 | 190 | 290
20 | C[C@@H]1[C@@H](n2cc(-c3cccc(Cl)c3)nn2)O[C@@H]2O[C@]3(C)CC[C@H]4[C@H](C)CC[C@@H]1[C@@]24OO3 | 330 | 280 | 1170 | 410 | 210 | 350
21 | C[C@@H]1[C@@H](n2cc(-c3ccccc3C(F)(F)F)nn2)O[C@@H]2O[C@]3(C)CC[C@H]4[C@H](C)CC[C@@H]1[C@@]24OO3 | 400 | 480 | 1070 | 620 | 350 | 530
22 | CCCCCc1ccc(-c2cn([C@H]3O[C@@H]4O[C@]5(C)CC[C@H]6[C@H](C)CC[C@@H]([C@@H]3C)[C@@]46OO5)nn2)cc1 | 260 | 340 | 840 | 440 | 240 | 270
23 | COc1ccc(-c2cn([C@@H]3O[C@@H]4O[C@]5(C)CC[C@H]6[C@H](C)CC[C@@H]([C@H]3C)[C@@]46OO5)nn2)cc1 | 300 | 130 | 490 | 360 | 130 | 390
24 | C[C@H]1[C@H](n2cc(-c3ccc(F)cc3)nn2)O[C@@H]2O[C@]3(C)CC[C@H]4[C@H](C)CC[C@@H]1[C@@]24OO3 | 130 | 110 | 480 | 140 | 50 | 160
25 | CCCCCc1ccc(-c2cnnn2[C@@H]2O[C@@H]3O[C@]4(C)CC[C@H]5[C@H](C)CC[C@@H]([C@H]2C)[C@@]35OO4)cc1 |  | 80 | 220 | 100 | 40 | 90
